In the library only some 1.5% were active in any assay of this set; here they are far more common.
MDM2 E3 inh: inhibitors of human Mdm2 E3 ubiquitin ligase | Q00987 | signal enhancement, % at 5 µM | 0.11% of 210,000 active | cell-based MDM2 ubiquitination luciferase reporter, 2 h; 0 = plate control, 100 = twice control, blank-subtracted;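 active = signal enhancement of 30% or more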;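 note: luminescence tracks abundance of the self-degrading MDM2-luciferase fusion protein; higher signal means inhibition of MDM2 E3 ligase activity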
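Test system: mammalian cells stably expressing self-ubiquitinating, self-degrading MDM2 E3–luciferase fusion; Amount: 2000 cells in each well; Medium: DMEM; Schedule: 4 h settle plus 2 h compound, 37 °C; Technique: SteadyLite luciferase luminescence after 15 min room-temperature reagent incubation; Benchmarks: plate control and blank wells.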
Hsp70 activator: transcriptional activators of Hsp70; 0.04% of 200,000 active; HeLa Hsp70 promoter luciferase reporter, luminescence; scaled: vehicle 0, proteasome-inhibitor control 100%; activation, % at 10 µM;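 active = activation above the mean across all tested compounds plus 3 SD, cutoff set per campaign, cut at about 5.5% in these data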;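 note: 100% = MG132 at 30 µM as the positive control and 0% = DMSO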
Pf gametocyte: kills late stage P. falciparum gametocytes; 0.065% of 150,000 active; inhibition, % at 10.9 µM; P. falciparum stage V gametocytes, ATP luminescence, 24 h; AID 743093;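 active = inhibition above the mean plus 3 SD of compounds within the control limits, set per campaign, cut at about 38% in these data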;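 note: 0% = DMSO wells and 100% = medium only without gametocytes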
Wee1 degr inh: human Wee1 degradation inhibition, primary screen; P30291; HeLa Luc-Wee1K328M stability, luciferase luminescence; 100% = proteasome inhibitor MG132 effect; reporter increase, % at 5 µM; 1.2% of 220,000 active; AID 1321;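 active = activation above the mean of all tested compounds plus 3 SD, set per screening run, cut at about 8.8% in these data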;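 note: cells exposed to compound for 20 h before luminescence read; 0% = DMSO alone and 100% = MG132 at 30 µM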
Target sequence (P30291 whole entry K328M): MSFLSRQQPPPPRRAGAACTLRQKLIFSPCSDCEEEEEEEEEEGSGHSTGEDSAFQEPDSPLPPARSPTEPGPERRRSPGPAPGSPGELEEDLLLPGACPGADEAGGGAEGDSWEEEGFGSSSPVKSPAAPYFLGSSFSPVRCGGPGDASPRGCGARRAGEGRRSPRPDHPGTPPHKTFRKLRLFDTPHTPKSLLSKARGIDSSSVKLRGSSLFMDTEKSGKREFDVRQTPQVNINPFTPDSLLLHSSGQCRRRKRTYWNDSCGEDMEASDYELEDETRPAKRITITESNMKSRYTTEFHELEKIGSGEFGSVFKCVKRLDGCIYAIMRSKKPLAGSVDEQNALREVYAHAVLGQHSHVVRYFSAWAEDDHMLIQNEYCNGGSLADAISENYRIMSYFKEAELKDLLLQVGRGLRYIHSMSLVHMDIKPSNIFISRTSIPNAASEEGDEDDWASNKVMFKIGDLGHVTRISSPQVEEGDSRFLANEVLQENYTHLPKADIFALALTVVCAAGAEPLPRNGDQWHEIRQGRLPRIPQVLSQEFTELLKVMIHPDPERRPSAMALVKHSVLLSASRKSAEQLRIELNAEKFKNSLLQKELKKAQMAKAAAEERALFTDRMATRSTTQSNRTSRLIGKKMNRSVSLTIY
m-calpain inh: inhibitors of pig calpain II. inhibition, % at 16 µM. 0.37% of 220,000 active. purified calpain II, fluorogenic peptide substrate, 30 min;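 active = inhibition above about 50%, limit read from the data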
Active calls of the source: *.

For COc1ccc(N2CCN(C(c3ccccc3OC)c3nnnn3C3CCCC3)CC2)cc1 (stereo not given) the results were MDM2 E3 inh -1.7, Hsp70 activator -0.2, Pf gametocyte 12.8, Wee1 degr inh 4.4 and m-calpain inh 13.0.
Cc1sc(NC(=S)NC(=O)c2cccs2)nc1-c1ccc(C(C)C)cc1 was read as MDM2 E3 inh -16.1, Hsp70 activator -0.2, Wee1 degr inh 0.8 and m-calpain inh 62.4*.
Screening Cc1nc(CSc2nsc(/C=C/N(C)C)c2C#N)cs1 returned MDM2 E3 inh 31.1*, Hsp70 activator -0.5, Pf gametocyte -26.5, Wee1 degr inh -2.9 and m-calpain inh 7.8.
Cc1cc(-c2ccccc2)nc(Oc2ccc(C(C)(C)C)cc2)c1S(C)(=O)=O was read as MDM2 E3 inh -3.0, Hsp70 activator -0.4, Pf gametocyte -1.2, Wee1 degr inh -3.1 and m-calpain inh 48.4.
`NC(=O)CC(NC(=O)c1cccc(Br)c1)c1ccc(NCCN2CCOCC2)c([N+](=O)[O-])c1` (stereo not given) gave MDM2 E3 inh 18.6, Pf gametocyte -9.3 and m-calpain inh -9.0.
`COc1ccc(-n2c(Cc3cccn3C)nnc2SCC(=O)N2CCOCC2)cc1` gave MDM2 E3 inh -5.5, Hsp70 activator -0.2, Wee1 degr inh 13.1* and m-calpain inh 9.9.
`CCC1C/C(=C\c2cccnc2)C(=O)/C(=C/c2cccnc2)C1` (stereo not given) gave MDM2 E3 inh 19.4, Hsp70 activator 24.9*, Wee1 degr inh 1.5 and m-calpain inh 7.9.
CC(C)(C)N1CC(C(=O)Nc2cccc(Cl)c2Cl)CC1=O (stereo not given) was read as Pf gametocyte 10.8.
For O=C(NC1CCCCC1)C(c1cccnc1)N(C(=O)c1ccc(Cl)nc1)C1CCCCC1 (stereo not given) the results were MDM2 E3 inh 45.9*, Hsp70 activator -0.4, Pf gametocyte -38.6, Wee1 degr inh 0.2 and m-calpain inh -21.6.
Screening C(=N\Nc1nc(-c2ccccc2)cs1)/c1cccnc1 returned MDM2 E3 inh 7.0, Hsp70 activator 0.1, Wee1 degr inh 0.4 and m-calpain inh 24.5.
Screening COc1ccc(C2=CSC3=NCCN23)cc1Br returned Pf gametocyte 12.2.
`Cc1ccc2nsnc2c1NC(=O)c1cncc(Br)c1` gave MDM2 E3 inh 2.9, Hsp70 activator -0.3, Pf gametocyte -1.1, Wee1 degr inh -3.3 and m-calpain inh -45.5.
`COc1ccc(Cc2nc3ccccc3c(=O)n2N)cc1OC` gave Pf gametocyte -0.7.
Screening CS(=O)(=O)N1CCN=C1SCc1ccc([N+](=O)[O-])cc1 returned MDM2 E3 inh -8.1, Hsp70 activator 0.1, Wee1 degr inh 9.1* and m-calpain inh -32.4.
CCC(CC)NC(=O)CCc1nc2ccccc2c(=O)[nH]1 was read as Hsp70 activator -0.3, Pf gametocyte -57.4, Wee1 degr inh 2.1 and m-calpain inh -42.6.
CN(C)c1ncc(S(=O)(=O)c2ccc(Cl)cc2)c(-c2ccccc2)n1 was read as MDM2 E3 inh -0.5, Hsp70 activator 0.2, Pf gametocyte -24.4, Wee1 degr inh -0.2 and m-calpain inh 55.5*.
For Oc1ccc(F)cc1-c1cc(-c2ccc3c(c2)OCCO3)n[nH]1 the results were MDM2 E3 inh -25.4, Hsp70 activator 0.3, Wee1 degr inh 9.5* and m-calpain inh 13.3.
COc1ccc([C@H]2CC(=O)C=C(c3cccc(C#N)c3)C2)cc1 was read as Pf gametocyte 10.8.
For Cc1ccc(-c2ccc(OCC(=O)N3CCOCC3)cc2)cc1 the results were MDM2 E3 inh 6.3, Hsp70 activator 0.0, Wee1 degr inh 2.3 and m-calpain inh -4.5.
For COc1ccccc1/C=N/NC(=O)c1ccc(CN2C(=O)c3cccc4cccc2c34)cc1 the results were Pf gametocyte -7.2, Wee1 degr inh 9.0* and m-calpain inh -133.0.
CN(CC1CCOCC1)C(=O)CC1C(=O)NCCN1Cc1ccc(-c2ccccc2)cc1 (stereo not given) was read as MDM2 E3 inh -6.8, Hsp70 activator -0.2, Wee1 degr inh 9.1* and m-calpain inh -36.0.
`CCCCNC(=O)c1cc2c(-c3ccc(Cl)cc3)nn(C)c2s1` gave MDM2 E3 inh 9.3, Hsp70 activator -0.2, Wee1 degr inh -0.1 and m-calpain inh -21.7.
For Cc1ccc(NCC(=O)N=Nc2c(O)[nH]c3ccc([N+](=O)[O-])cc23)cc1 the results were MDM2 E3 inh -4.3, Pf gametocyte -33.0, Wee1 degr inh -0.9 and m-calpain inh 7.2.
`CC(C)(C)NC(=O)NC(=O)COC(=O)CNC(=O)c1cc(Cl)cc([N+](=O)[O-])c1` gave MDM2 E3 inh -4.3, Hsp70 activator -0.2, Pf gametocyte 42.5*, Wee1 degr inh -0.2 and m-calpain inh 14.7.
Screening COCCNC(=O)/C(C#N)=C/C=C/c1ccccc1[N+](=O)[O-] returned MDM2 E3 inh 2.2, Hsp70 activator 0.7, Pf gametocyte -16.6, Wee1 degr inh 7.2 and m-calpain inh -1.5.
For COc1ccc(-c2csc(NC(=O)CN3C(=O)CCC3=O)n2)cc1OC the results were MDM2 E3 inh -9.2, Hsp70 activator -0.5, Wee1 degr inh 10.7* and m-calpain inh -15.0.
O=C1C=CC(=O)N1c1ccc(Sc2ccc([N+](=O)[O-])cc2)cc1 was read as MDM2 E3 inh -2.2, Wee1 degr inh 16.1* and m-calpain inh 24.1.
`NS(=O)(=O)c1ccc(NC(=O)COC(=O)C23CC4CC(CC(C4)C2)C3)cc1` gave MDM2 E3 inh -5.0, Hsp70 activator -0.2, Pf gametocyte 5.1, Wee1 degr inh 4.6 and m-calpain inh 57.9*.
For Cc1ccc(CNC(=O)c2cc3c(-c4ccc(Cl)cc4)nn(C)c3s2)o1 the results were MDM2 E3 inh -22.1, Hsp70 activator -0.3, Wee1 degr inh 9.6* and m-calpain inh -34.9.
Screening CC(=O)N(C)c1ccc(NC(=O)Nc2ccc(Cl)cc2)cc1 returned Pf gametocyte -5.3.
O=Cc1c(OCc2ccccc2)ccc2ccccc12 was read as MDM2 E3 inh -4.0, Hsp70 activator 0.0, Pf gametocyte 5.5, Wee1 degr inh 11.4* and m-calpain inh -16.2.
`CC(=O)Nc1cccc(C(=O)Nc2ccccc2N2CCOCC2)c1` gave MDM2 E3 inh -18.2, Hsp70 activator -0.6, Pf gametocyte 6.5, Wee1 degr inh 9.0* and m-calpain inh 25.0.
For CCSc1nc2c(c(=O)[nH]c(=O)n2C)n1C/C=C(/C)Cl the results were MDM2 E3 inh -1.4, Hsp70 activator -0.3, Pf gametocyte -18.0, Wee1 degr inh -2.7 and m-calpain inh 7.6.
O=C(CNC(=O)c1ccco1)OCc1cccc(Cl)c1 was read as MDM2 E3 inh 0.1, Hsp70 activator -0.5, Wee1 degr inh 9.4* and m-calpain inh -45.0.

High-throughput results (PubChem BioAssay)
